Test results taken from the RNAGym collection of RNA variant scans (doi:10.1126/science.aae0568).
This sample holds only a part of the variants without activity.

B1: tRNA (parent)
chain: GUUCCGUUGGCGUAAUGGUAACGCGUCUCCCUCCUAAGGAGAAGACUGCGGGUUCGAGUCCCGUACGGAACG

Variants of: B1
Assay: yeast fitness relative to wild type (ratio to wild type); higher = fitter; tRNA-Arg(CCU), competitive growth, 37 C, YPD
Method in brief: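 For this measurement, the tRNA-Arg(CCU) gene was varied by chemical synthesis at a 3% per-site mutation rate across 69 sites, and each variant was placed at the native genomic locus in Saccharomyces cerevisiae. The pooled strains went through a 24-hour competition in YPD at 37°C in six parallel replicates, with amplicons from start and end populations read by 100-nucleotide paired-end sequencing. Darwinian fitness relative to wild type followed from the change in each genotype's frequency. Genotypes needed ≥ 100 starting reads, and estimates < 0.5 were set to 0.5.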

Row | Variant | yeast fitness
1 | C11U C29U C55U | ≤ 0.5
2 | C11U C60G | 0.607
3 | C11U A20U A36G C55G | ≤ 0.5
4 | C11U C22G U47C U53G | ≤ 0.5
5 | C11U A36G A70G | 0.672
6 | C11U C24A | 0.606
7 | C11U C24U | 0.852
8 | C11U C27U C31A U35C G48U C55G C66U A70C | ≤ 0.5
9 | C11U C27U C31A U35C C55G C66U A70C | 0.512
10 | C11U A15C A70U | 0.586
11 | C11U C55A U64C | ≤ 0.5
12 | C11G U13A U16G U26A A65G | ≤ 0.5
13 | C11U C31G C34G A43U G68C | 0.571
14 | C11U C22G G52C G56C | ≤ 0.5
15 | C11G G51A C60U | 0.79
16 | C11G U32G C33U A37U | ≤ 0.5
17 | C11U C22U C66U | 0.517
18 | C11U C46G C49U | 0.825
19 | C11U A14C U54A | ≤ 0.5
20 | C11U C34G | 0.591
21 | C11U C55A C62U | ≤ 0.5
22 | C11U A15G C46U | 0.961
23 | C11G G25A A37U | 0.573
24 | C11G U16C A21U | ≤ 0.5

Row | Variant | yeast fitness
25 | C11U A20C G25C C27A A37U | ≤ 0.5
26 | C11G U26A U54C | ≤ 0.5
27 | C11U C22U G44C U64G | 0.534
28 | C11U C30U A42U G51A A57U A65U A70U | ≤ 0.5
29 | C11U A45G C49A | 0.567
30 | C11U C33U A43G | 0.595
31 | C11U | 1.01
32 | C11G U16G G38C G68A | ≤ 0.5
33 | C11U A14G | 0.865
34 | C11U A14C | 0.745
35 | C11U C22U U54C | 0.639
36 | C11U C60U C62U | ≤ 0.5
37 | C11U C60U C62G | 0.588
38 | C11U C30A G51A G67A | ≤ 0.5
39 | C11G G23C C49U G56A G63A | ≤ 0.5
40 | C11U A14C A40C G44C C55G | ≤ 0.5
41 | C11U A20U C24U C29A | ≤ 0.5
42 | C11G U16A C60A | ≤ 0.5
43 | C11U C27A | 0.791
44 | C11G U16A U26A C34U C55G | ≤ 0.5
45 | C11U A15U G51A G56C | ≤ 0.5
46 | C11G G44C | 0.639
47 | C11G U16G U35A G41C | ≤ 0.5
48 | C11U A14G C46A G51A | 0.615

Row | Variant | yeast fitness
49 | C11G U13G C62G | ≤ 0.5
50 | C11G U13A U16G U26A C66U | ≤ 0.5
51 | C11U C31G A45G G56U | ≤ 0.5
52 | C11G G48A A69U | ≤ 0.5
53 | C11U C30U C34G G68C | ≤ 0.5
54 | C11G U35A | 0.528
55 | C11U C24G C33A A40C U53C | 0.626
56 | C11G U16A G23C C30U C34U G67U | 0.537
57 | C11U A40C U53A A69C A70U | ≤ 0.5
58 | C11U C27U C46U A57U | 0.647
59 | C11U C30A G39A U47A G63C | ≤ 0.5
60 | C11U C31A G67A | ≤ 0.5
61 | C11U C34U G41A | ≤ 0.5
62 | C11U C31A A42G C55A | ≤ 0.5
63 | C11U A43G A57U | 0.568
64 | C11U C49U C61G A65C | 0.534
65 | C11U C22U A70G | 0.644
66 | C11G G52C U54C A57U | ≤ 0.5
67 | C11U C29U C30G | 0.549
68 | C11U A21G C62U | 0.648
69 | C11U C49U A70C | 0.672
70 | C11U C29U G67A | 0.57
71 | C11G U13G A69C | 0.531
72 | C11U A15C C27A G39C G67U | ≤ 0.5

Row | Variant | yeast fitness
73 | C11U A14U C24G G44A C49U G67U | ≤ 0.5
74 | C11U A43U C66U | 0.555
75 | C11U A65U G67C | ≤ 0.5
76 | C11U C34A A36C G68C | ≤ 0.5
77 | C11U A21C A43G | ≤ 0.5
78 | C11U C55A G58C | ≤ 0.5
79 | C11U C27G A43C | 0.577
80 | C11U C27G A43U | 0.52
81 | C11U C31A A37G | ≤ 0.5
82 | C11U A15C C27A G39C | ≤ 0.5
83 | C11G U19G A45C | ≤ 0.5
84 | C11U A15U U19G A20G G67C | ≤ 0.5
85 | C11G G25A A36U | 0.615
86 | C11G G23A C34G | ≤ 0.5
87 | C11U C31G C34G A43U G68C A69G | 0.532
88 | C11U A21G U64C | 0.945
89 | C11U C27U C31U A36C G44C A45G G56C | ≤ 0.5
90 | C11U A43C G68A | 0.545
91 | C11U A14G U35C C60G | ≤ 0.5
92 | C11U C24U C34G A70G | ≤ 0.5
93 | C11G U16A G23C C30U C34U A69U | 0.844
94 | C11U A15G A69C | 0.75
95 | C11U C27G A36G G63C C66U | ≤ 0.5
96 | C11U A21G A37U A40G G41A | ≤ 0.5

Row | Variant | yeast fitness
97 | C11G G68C | 0.597
98 | C11G U47A C61G | ≤ 0.5
99 | C11U A20C C29G A42G G56C G58A | ≤ 0.5
100 | C11U C29G C31U G58U A65G G67A | ≤ 0.5
101 | C11G G41A A69U | ≤ 0.5
102 | C11U A57U | 0.677
103 | C11U A21G C55G | 0.566
104 | C11G G39C U47C C60A C61G | ≤ 0.5
105 | C11G U19A C34G C49G | ≤ 0.5
106 | C11U C34G A37U | ≤ 0.5
107 | C11U A15U C34A | 0.588
108 | C11U A36U A43C A57G | 1.1
109 | C11U A15C C27A G39C G63U U64A | ≤ 0.5
110 | C11U A15C C27G C30U C46A | ≤ 0.5
111 | C11U A15G C27G | 0.544
112 | C11G U26A C30U G48A U54A C55G A65U | 0.664
113 | C11U C29U G39A | 0.619
114 | C11G U16A C24U | ≤ 0.5
115 | C11U C30U C49U | 0.646
116 | C11U C34U G48A | ≤ 0.5
117 | C11G U35A G68C | ≤ 0.5
118 | C11U A14G C24G C27U G41A A42C G67C | ≤ 0.5
119 | C11U C31G U64G A69G | 0.842
120 | C11G U13G G23C C34U U59C C66U | ≤ 0.5

Row | Variant | yeast fitness
121 | C11U C49U A65G | 0.76
122 | C11U C31G | 0.791
123 | C11U A15U G38A | ≤ 0.5
124 | C11U C30A U32G C49U C55G | ≤ 0.5
125 | C11U C29U C61U U64C | ≤ 0.5
126 | C11G U26C C61U C62G | 0.62
127 | C11G U13G A20C C27G C29A | ≤ 0.5
128 | C11U A14G A37C | 0.737
129 | C11U A42C C49G | ≤ 0.5
130 | C11U A15U C31A U32A A57G G67A | ≤ 0.5
131 | C11G U16C C24U U28C | ≤ 0.5
132 | C11U A15C G56A | 0.57
133 | C11U C33U A36G G39A G44A C55G U59C | ≤ 0.5
134 | C11U A15G G63C C66U | ≤ 0.5
135 | C11G G25A C62U | ≤ 0.5
136 | C11G G38C C49A | 0.583
137 | C11G G39C U47C C60A C61G A69U | 0.528
138 | C11U C55G G63C G67C | ≤ 0.5
139 | C11U A20C C29A C31U U32C A65C | ≤ 0.5
140 | C11G U19C C27G U28G | ≤ 0.5
141 | C11U C29G C33U | ≤ 0.5
142 | C11U A37G A57G A70C | ≤ 0.5
143 | C11G U13G C33G G41A G63A A69C | ≤ 0.5
144 | C11U C49G | 0.892

Row | Variant | yeast fitness
145 | C11U A57U A70C | 0.512
146 | C11U C31G C34G A43U C61U A65U | ≤ 0.5
147 | C11U C22A C29G C33U A57U A70U | ≤ 0.5
148 | C11U C29U U35C | ≤ 0.5
149 | C11U A37C G56A | ≤ 0.5
150 | C11U C22G C34A C49U | ≤ 0.5
151 | C11U A42C A69U | 0.773
152 | C11G U32A C46U | 0.598
153 | C11G U13G C30U U32A A37G A40U A57U | ≤ 0.5
154 | C11U A20G C22A G23C U28G A43G A57G | ≤ 0.5
155 | C11U A15C A21G C24G U28A C61U | ≤ 0.5
156 | C11U A21U | 1.02
157 | C11U A21G | 0.922
158 | C11U A43U A70U | 0.764
159 | C11U A20C C22G A65G A70C | ≤ 0.5
160 | C11U A21G A70C | 0.818
161 | C11G G23C A36G A37G | 0.774
162 | C11G G23C C49A C66G | ≤ 0.5
163 | C11U C31A A57C | ≤ 0.5
164 | C11U C31G A43C | 0.654
165 | C11U A36G C46U G56A | ≤ 0.5
166 | C11G G18U C22U G39C C49G A57U A69U | ≤ 0.5
167 | C11G U26C A45C A57C U59G | ≤ 0.5
